Legend:
[1] = Apparent Michaelis-Menten constant (Km (app)) for the metabolic intermediary complex formation was reported.; type: ADME; settings: read-out: Km app
Outline: (§1)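 Liver microsomes from male Sprague-Dawley rats (200–240 g) pretreated with phenobarbital ip (three daily injections of 80, then 40 mg/kg on day 4), isolated by gel filtration. Incubation at 25 °C, 1 mg/mL protein, 50 mM potassium phosphate pH 7.5, 10 mM MgCl2, with substrate. Started by NADPH. ΔA455–490 per μmol P-450 versus time read by difference spectroscopy. Vmax(obsd) and Km(app) come from linear plots over a defined substrate range.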

[2] = Compound was tested for the maximal velocity of metabolic intermediary complex formation; type: ADME; outline: as §1

SMILES | Km [1] [µM] | Vmax [2]
CCC[C@H](N)Cc1ccccc1.Cl | 32 | 9.1
CCCC[C@H](N)Cc1ccccc1.Cl | 21 | 10.5
CCC[C@@H](N)Cc1ccccc1.Cl | 28 | 5.1
C[C@@H](N)Cc1ccccc1.Cl | ~270 | ~ 1.5
CCCC[C@@H](N)Cc1ccccc1.Cl | 16 | 5.7
C[C@H](N)Cc1ccccc1.Cl | ~280 | ~ 1.6
CCC(N)Cc1ccccc1.Cl (stereo unspecified) | 30 | 4
CC[C@@H](N)Cc1ccccc1.Cl | 23 | 3.2
